# Data from ChEMBL document CHEMBL1146217, “Growth inhibition of Mycobacterium bovis, Mycobacterium tuberculosis and Mycobacterium avium in vitro: effect of 1-beta-D-2'-arabinofuranosyl and 1-(2'-deoxy-2'-fluoro-beta-D-2'-ribofuranosyl) pyrimidine nucleoside analogs” (J Med Chem, 2007).
# Key:
# [1] = test system: Mycobacterium tuberculosis; assay: Antimycobacterial activity against Mycobacterium tuberculosis H37Ra at 100 ug/mL by microplate Alamar blue assay; assay type: functional
# Outline: (§1)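 MABA with M. bovis BCG, M. tuberculosis H37Ra or M. avium ATCC 25291. DMSO stocks (10 mg/mL) diluted in 7H9GC; final inoculum 2.5 × 10⁵ CFU/mL. Incubated 6 days, then alamar blue plus Tween 80 added and read by fluorescence after about 24 h. […]. Tested in triplicate at 100, 50, 10 and 1 µg/mL; two experiments, mean reported.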
# [2] = test system: Mycobacterium tuberculosis; assay: Antimycobacterial activity against Mycobacterium tuberculosis H37Ra at 50 ug/mL by microplate Alamar blue assay; assay type: functional; outline: as §1
# [3] = test system: Mycobacterium tuberculosis; assay: Antimycobacterial activity against Mycobacterium tuberculosis H37Ra at 10 ug/mL by microplate Alamar blue assay; assay type: functional; outline: as §1
# [4] = test system: Mycobacterium tuberculosis; assay: Antimycobacterial activity against Mycobacterium tuberculosis H37Ra at 1ug/mL by microplate Alamar blue assay; assay type: functional; outline: as §1
# [5] = test system: Mycobacterium tuberculosis; assay: Antimycobacterial activity against Mycobacterium tuberculosis H37Ra by microplate Alamar blue assay; assay type: functional
# Outline: (§2)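 Same alamar blue microplate setup (7H9GC, 2.5 × 10⁵ CFU/mL, 6 days, then dye read after about 24 h), using 2-fold compound dilutions. MIC90 is the lowest concentration giving about 90% inhibition relative to bacteria-only wells after background subtraction. Visual MIC is the lowest concentration preventing the blue-to-pink change.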
# Mycobacterium avium [6] = assay: Antimycobacterial activity against Mycobacterium avium ATCC 25291 at 100 ug/mL by microplate Alamar blue assay; assay type: functional; outline: as §1
# Mycobacterium avium [7] = assay: Antimycobacterial activity against Mycobacterium avium ATCC 25291 at 50 ug/mL by microplate Alamar blue assay; assay type: functional; outline: as §1
# Mycobacterium avium [8] = assay: Antimycobacterial activity against Mycobacterium avium ATCC 25291 by microplate Alamar blue assay; assay type: functional; outline: as §2
# Vero = assay: Toxicity against Vero cells after 3 days by MTT test; assay type: cell-based; settings: chlorocebus sabaeus, 72 h
# Outline: (§3)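 MTT viability assay. Vero or HFF cells seeded at 2.5 × 10⁵ cells/well and left to attach 6-8 h. Exposed to compound at 100, 50, 25, 12.5, 6.3 and 1.5 µg/mL for 3 days at 37 °C, with a DMSO control. MTT added for 4 h, then solubilized overnight; absorbance read at 560-650 nm.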
# [9] = Toxicity against human foreskin fibroblast cells after 3 days by MTT test; assay type: cell-based; outline: as §3
# Escherichia coli = assay: Antibacterial activity against Escherichia coli ATCC 25922 after 16 to 20 hrs by broth microdilution method; assay type: functional; settings: Escherichia coli, ATCC 25922
# Outline: (§4)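 Broth microdilution MIC. Exponentially growing bacteria diluted in sterile liquid medium to a final inoculum of 1 × 10⁴ CFU/mL. Cultured with compound dilutions for 16-20 h; compounds tested at 100, 50, 10 and 1 µg/mL. MIC taken as the concentration giving 100% inhibition of bacterial growth.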
# Klebsiella aerogenes = assay: Antibacterial activity against Enterobacter aerogenes after 16 to 20 hrs by broth microdilution method; assay type: functional; settings: Klebsiella aerogenes; outline: as §4
# Proteus vulgaris = assay: Antibacterial activity against Proteus vulgaris ATCC 49132 after 16 to 20 hrs by broth microdilution method; assay type: functional; outline: as §4
# Pseudomonas aeruginosa = assay: Antibacterial activity against Pseudomonas aeruginosa […] after 16 to 20 hrs by broth microdilution method; assay type: functional; settings: Pseudomonas aeruginosa, ATCC 13048; outline: as §4
# Salmonella typhimurium = assay: Antibacterial activity against Salmonella Typhimurium after 16 to 20 hrs by broth microdilution method; assay type: functional, Salmonella enterica subsp. enterica serovar Typhimurium; settings: Salmonella enterica; outline: as §4
# [10] = test system: Staphylococcus epidermidis; assay: Antibacterial activity against Staphylococcus epidermidis ATCC 14990 after 16 to 20 hrs by broth microdilution method; assay type: functional; settings: for MIC: Staphylococcus epidermidis, ATCC 14990; outline: as §4
# Staphylococcus aureus = assay: Antibacterial activity against Staphylococcus aureus ATCC 25923 after 16 to 20 hrs by broth microdilution method; assay type: functional; settings: for MIC: Staphylococcus aureus, ATCC 25923; outline: as §4
# Bacillus subtilis = assay: Antibacterial activity against Bacillus subtilis ATCC 6633 after 16 to 20 hrs by broth microdilution method; assay type: functional; settings: Bacillus subtilis, ATCC 6633; outline: as §4
# Listeria monocytogenes = assay: Antibacterial activity Listeria monocytogenes ATCC 15313 after 16 to 20 hrs by broth microdilution method; assay type: functional; settings: for MIC: Listeria monocytogenes, ATCC 15313; outline: as §4
# Streptococcus pyogenes = assay: Antibacterial activity Streptococcus pyogenes ATCC 19615 after 16 to 20 hrs by broth microdilution method; assay type: functional; settings: for MIC: Streptococcus pyogenes, ATCC 19615; outline: as §4
# Streptococcus pneumoniae = assay: Antibacterial activity Streptococcus pneumoniae ATCC 49619 after 16 to 20 hrs by broth microdilution method; assay type: functional; settings: for MIC: Streptococcus pneumoniae, ATCC 49619; outline: as §4
# Enterococcus faecalis = assay: Antibacterial activity Enterococcus faecalis ATCC 29212 after 16 to 20 hrs by broth microdilution method; assay type: functional; settings: for MIC: Enterococcus faecalis, ATCC 29212; outline: as §4
smiles,measurement,setting,value
CCCCCCCCCCC#Cc1cn([C@@H]2O[C@H](CO)[C@@H](O)[C@@H]2O)c(=O)[nH]c1=O,inhibition at 100 µg/mL,[1],100%
same,inhibition at 50 µg/mL,[2],100%
same,inhibition at 10 µg/mL,[3],100%
same,inhibition at 1 µg/mL,[4],75%
same,MIC90,[5],1 µg/mL
same,inhibition at 100 µg/mL,Mycobacterium avium [6],100%
same,inhibition at 50 µg/mL,Mycobacterium avium [7],55%
same,MIC90,Mycobacterium avium [8],50 µg/mL
same,CC10,Vero,> 100 µg/mL
same,CC50 at 72 h,[9],> 100 µg/mL
CCCCCCCCCCCC#Cc1cn([C@@H]2O[C@H](CO)[C@@H](O)[C@@H]2O)c(=O)[nH]c1=O,inhibition at 100 µg/mL,[1],100%
same,inhibition at 50 µg/mL,[2],100%
same,inhibition at 10 µg/mL,[3],50%
same,MIC90,[5],10 µg/mL
same,inhibition at 100 µg/mL,Mycobacterium avium [6],25%
same,CC10,Vero,> 100 µg/mL
same,CC50 at 72 h,[9],> 100 µg/mL
O=c1[nH]c(=O)n([C@@H]2O[C@H](CO)[C@@H](O)[C@H]2F)cc1Cl,inhibition at 100 µg/mL,[1],20%
same,inhibition at 100 µg/mL,Mycobacterium avium [6],0%
Cc1cn([C@@H]2O[C@H](CO)[C@@H](O)[C@H]2F)c(=O)[nH]c1=S,inhibition at 100 µg/mL,[1],25%
same,inhibition at 100 µg/mL,Mycobacterium avium [6],0%
O=c1[nH]c(=O)n([C@@H]2O[C@H](CO)[C@@H](O)[C@@H]2O)cc1C(O)C(Cl)Cl (some centres undefined),inhibition at 100 µg/mL,[1],0%
same,inhibition at 100 µg/mL,Mycobacterium avium [6],0%
O=c1[nH]c(=O)n([C@@H]2O[C@H](CO)[C@@H](O)[C@@H]2O)cc1C(O)CI (some centres undefined),inhibition at 100 µg/mL,[1],0%
same,inhibition at 100 µg/mL,Mycobacterium avium [6],0%
O=C(O)C(I)C(O)c1cn([C@@H]2O[C@H](CO)[C@@H](O)[C@H]2F)c(=O)[nH]c1=O (some centres undefined),inhibition at 100 µg/mL,[1],0%
same,inhibition at 100 µg/mL,Mycobacterium avium [6],0%
O=c1[nH]c(=O)n([C@@H]2O[C@H](CO)[C@@H](O)[C@@H]2O)cc1Cl,inhibition at 100 µg/mL,[1],0%
same,inhibition at 100 µg/mL,Mycobacterium avium [6],0%
O=c1[nH]c(=S)ccn1[C@@H]1O[C@H](CO)[C@@H](O)[C@@H]1O,inhibition at 100 µg/mL,[1],0%
same,inhibition at 100 µg/mL,Mycobacterium avium [6],0%
CCCCCC#Cc1cn([C@@H]2O[C@H](CO)[C@@H](O)[C@H]2F)c(=O)[nH]c1=O,inhibition at 100 µg/mL,[1],50%
same,inhibition at 100 µg/mL,Mycobacterium avium [6],0%
same,CC10,Vero,> 100 µg/mL
same,CC50 at 72 h,[9],> 100 µg/mL
O=c1[nH]c(=S)ccn1[C@@H]1O[C@H](CO)[C@@H](O)[C@H]1F,inhibition at 100 µg/mL,[1],25%
same,inhibition at 100 µg/mL,Mycobacterium avium [6],0%
CCOC(=O)/C=C/c1cn([C@@H]2O[C@H](CO)[C@@H](O)[C@@H]2O)c(=O)[nH]c1=O,inhibition at 100 µg/mL,[1],0%
same,inhibition at 100 µg/mL,Mycobacterium avium [6],0%
CCCCCCCCC#Cc1cn([C@@H]2O[C@H](CO)[C@@H](O)[C@H]2F)c(=O)[nH]c1=O,inhibition at 100 µg/mL,[1],100%
same,inhibition at 50 µg/mL,[2],100%
same,inhibition at 10 µg/mL,[3],50%
same,inhibition at 1 µg/mL,[4],25%
same,MIC90,[5],50 µg/mL
same,inhibition at 100 µg/mL,Mycobacterium avium [6],50%
same,MIC,Escherichia coli,> 100 µg/mL
same,MIC,Klebsiella aerogenes,> 100 µg/mL
same,MIC,Proteus vulgaris,> 100 µg/mL
same,MIC,Pseudomonas aeruginosa,> 100 µg/mL
same,MIC,Salmonella typhimurium,> 100 µg/mL
same,Inhibition,[10],100%
same,MIC,[10],100 µg/mL
same,Inhibition,Staphylococcus aureus,100%
same,MIC,Staphylococcus aureus,100 µg/mL
same,MIC,Bacillus subtilis,> 100 µg/mL
same,Inhibition,Listeria monocytogenes,100%
same,MIC,Listeria monocytogenes,100 µg/mL
same,Inhibition,Streptococcus pyogenes,100%
same,MIC,Streptococcus pyogenes,100 µg/mL
same,Inhibition,Streptococcus pneumoniae,100%
same,MIC,Streptococcus pneumoniae,100 µg/mL
same,Inhibition,Enterococcus faecalis,100%
same,MIC,Enterococcus faecalis,100 µg/mL
same,CC10,Vero,> 100 µg/mL
same,CC50 at 72 h,[9],> 100 µg/mL
O=C(O)/C=C/c1cn([C@@H]2O[C@H](CO)[C@@H](O)[C@H]2F)c(=O)[nH]c1=O,inhibition at 100 µg/mL,[1],0%
same,inhibition at 100 µg/mL,Mycobacterium avium [6],0%
NNC(=O)c1ccncc1 [ISONIAZID],MIC,Escherichia coli,> 100 µg/mL
same,MIC,Klebsiella aerogenes,> 100 µg/mL
same,MIC,Proteus vulgaris,> 100 µg/mL
same,MIC,Pseudomonas aeruginosa,> 100 µg/mL
same,MIC,Salmonella typhimurium,> 100 µg/mL
same,MIC,[10],> 100 µg/mL
same,MIC,Staphylococcus aureus,> 100 µg/mL
same,MIC,Bacillus subtilis,> 100 µg/mL
same,MIC,Listeria monocytogenes,> 100 µg/mL
same,MIC,Streptococcus pyogenes,> 100 µg/mL
same,MIC,Streptococcus pneumoniae,> 100 µg/mL
same,MIC,Enterococcus faecalis,> 100 µg/mL
